# Measured values reported in ChEMBL document CHEMBL5705890, “Antitumor activity of an allosteric inhibitor of centromere-associated protein-E” (Proc Natl Acad Sci U S A, 2010).
# What was measured:
# Format in all cases: functional
# CCF-STTG1 = assay: Anticancer activity against human CCF-STTG1 cells assessed as cell growth inhibition measured after 72 hrs by DAPI staining based analysis
# Outline: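 Cells were seeded, and DNA content at 24 h after seeding (T0) was read by imaging of fixed, DAPI-stained cells. Cells were then exposed to a range of drug concentrations for a further 72 h (T72) and DNA content was read again. T72 values were normalized to T0, and GI50 was taken from curve fits as the concentration giving 50% growth inhibition relative to T0 and Ymax.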
# SW 962 = assay: Anticancer activity against human SW 962 cells assessed as cell growth inhibition measured after 72 hrs by DAPI staining based analysis
# WiDr = assay: Anticancer activity against human WiDr cells assessed as cell growth inhibition measured after 72 hrs by DAPI staining based analysis
# C-4-II = assay: Anticancer activity against human C-4-II cells assessed as cell doubling measured for 72 hrs by DAPI staining based analysis
# [1] = tested on: KATO III stomach cancer cell line; assay: Anticancer activity against human KATO III stomach cancer cell line cells assessed as cell doubling measured for 72 hrs by DAPI staining based analysis
# [2] = Anticancer activity against human MJ cells assessed as cell doubling measured for 72 hrs by DAPI staining based analysis
# MX1 = assay: Anticancer activity against human MX1 cells assessed as cell doubling measured for 72 hrs by DAPI staining based analysis
smiles,measurement,setting,value
CC(C)Oc1ccc(C(=O)N[C@H](CNC(=O)CN(C)C)Cc2ccc(-c3cn4cccc([C@H](C)O)c4n3)cc2)cc1Cl [GSK-923295A],GI50,CCF-STTG1,24 nM
same,GI50,SW 962,21 nM
same,GI50,WiDr,18 nM
same,Activity,C-4-II,2.42
same,Activity,[1],2.02
same,Activity,[2],3.39
same,Activity,MX1,2.99
